Sampled rows, rich in hits. Any-hit rate of the full collection: about 2.5%.
PAD4 FP inh: human PAD4 inhibitors, primary screen, biochemical, fluorescence polarization, 1536-well format. Protein-arginine deiminase type-4 (Homo sapiens), Q9UM07. recombinant PAD4, RCA probe fluorescence polarization. inhibition, % at 6.36 µM. actives 0.41% (n = 330,000). AID 485272, 2010;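 active means percent inhibition above a cutoff equal to the mean of all tested compounds plus 3 SD, cut at about 15% in these data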
GSTO1 inh: inhibitors of recombinant GSTO1, primary screen, counter-screen for RBBP9 inhibitor project, biochemical, fluorescence polarization; inhibition, % at 5.96 µM; actives 1.1% (n = 300,000); activity-based probe fluorescence polarization; Glutathione S-transferase omega-1 (Homo sapiens), P78417;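 active means inhibition above the campaign mean inhibition plus 3 SD, cut at about 35% in these data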
Target sequence (P78417 whole entry, looked up): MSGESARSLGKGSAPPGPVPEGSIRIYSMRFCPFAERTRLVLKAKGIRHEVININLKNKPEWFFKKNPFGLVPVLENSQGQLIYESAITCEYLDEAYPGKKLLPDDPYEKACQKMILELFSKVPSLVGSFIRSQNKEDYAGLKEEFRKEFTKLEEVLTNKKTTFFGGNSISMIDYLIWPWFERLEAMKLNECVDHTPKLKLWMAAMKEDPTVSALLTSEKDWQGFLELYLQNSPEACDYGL
eLon inh: inhibitors of E. coli Lon protease, primary screen, biochemical, fluorescence polarization; P0A9M0; actives 0.42% (n = 360,000); purified E. coli Lon protease; inhibition, % at 7.94 µM; in the data active means inhibition above about 13%, passing the limit was not always enough
TDP2 inh: human TDP2 enzyme inhibitors, primary screen, biochemical, epi absorbance, recombinant enzyme. Tyrosyl-DNA phosphodiesterase 2 (Homo sapiens), O95551. T5PNP hydrolysis, p-nitrophenol absorbance 415 nm. inhibition, % at 12.8 µM. actives 0.34% (n = 370,000). AID 720702, 2013;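 active means inhibition above the mean of all tested compounds plus 3 SD, set per campaign, cut at about 25% in these data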
Target sequence (O95551 whole entry, looked up): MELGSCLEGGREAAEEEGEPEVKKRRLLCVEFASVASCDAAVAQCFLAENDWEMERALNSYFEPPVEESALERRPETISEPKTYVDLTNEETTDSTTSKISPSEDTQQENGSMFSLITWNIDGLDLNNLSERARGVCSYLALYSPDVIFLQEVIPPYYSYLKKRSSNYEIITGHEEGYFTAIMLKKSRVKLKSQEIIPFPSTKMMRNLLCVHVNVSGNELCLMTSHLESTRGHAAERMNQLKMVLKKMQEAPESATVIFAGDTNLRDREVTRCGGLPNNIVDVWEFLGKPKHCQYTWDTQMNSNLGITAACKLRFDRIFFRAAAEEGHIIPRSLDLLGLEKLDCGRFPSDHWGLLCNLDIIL
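test system = human TDP2 enzyme | input = TDP2 enzyme at 120 nM final | medium = 50 mM Tris-HCl pH 7.5 with Mg2+, KCl, DTT, BSA | also added = T5PNP substrate, 5 mM | times = 2 h at 37 °C | technique = epi absorbance | benchmarks = high control without enzyme, low control DMSO plus TDP2 | replication = each compound tested once, singlicate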
PRMT1 inh: PRMT1 methyltransferase inhibitors, primary screen, biochemical, fluorescence polarization. actives 1.3% (n = 370,000). recombinant PRMT1, activity-based probe fluorescence polarization. inhibition, % at 2.79 µM. Protein arginine N-methyltransferase 1 (Homo sapiens), Q99873. AID 652257, 2013;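 active means inhibition above about 21% made by adding two undisclosed values, limit read from the data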
Numbers stand for hits; - = inactive; . = not tested or not shown.

SMILES	PAD4 FP inh	GSTO1 inh	eLon inh	TDP2 inh	PRMT1 inh
O=C(O)CC(C(=O)O)N1C(=O)/C(=C/C=C/c2ccco2)SC1=S (stereo unspecified)	-	37	-	-	54
CC(=NNC(=S)N1CCN(C2CCCCCC2)CC1)c1ccccn1	.	.	-	-	-
Clc1cccc(Cc2c(-c3cccc(Cl)c3)nc3c4ccccc4ccn23)c1	.	.	-	-	-
COC/C=C/C1=CC2=CC(=O)C(C)(OC(=O)c3cnc4ccccc4n3)C(=O)C2=CN1C(CO)CO (stereo unspecified)	-	-	-	-	-
Cc1ccc(CNC(=O)C2CCN(S(=O)(=O)c3c(C)noc3/C=C/c3ccco3)CC2)cc1	-	-	-	-	-
CCCn1nnnc1NCc1ccc(C(C)C)cc1	-	-	-	-	-
C=CCN1[C@H](C)COc2cccc(N3CCCC3)c2S1(=O)=O	.	.	.	-	-
CCC(=O)NC1=C(Cl)C(=O)C(NC(=O)CC)=C(Cl)C1=O	.	.	-	-	90
COc1ccc(S(=O)(=O)c2ccc(OCC3CO3)cc2)cc1 (stereo unspecified)	-	-	-	-	-
COC(=O)C1=C(C)N(Cc2ccc(C(F)(F)F)cc2)C(=NCc2ccccc2C(F)(F)F)NC1c1cccc(Cl)c1 (stereo unspecified)	.	.	.	-	-
CCn1c2ccccc2c2cc(C=Nn3c(-c4ccccc4C)n[nH]c3=S)ccc21	.	.	.	-	23
CCOc1c(O)ccc(/C=C2\SC(=S)NC2=O)c1[N+](=O)[O-]	-	56	-	-	-
Oc1c(Cl)cc(CN2CCCCC2)c2cccnc12	-	-	-	.	.
CCCC[C@H](CCCc1ccc(F)cc1)CCC(=O)N(c1ccccc1)c1ccccc1	.	.	.	-	-
CN1[C@@H](Cc2ccccc2)COc2cc(N3CCCC3)ccc2S1(=O)=O	.	.	.	-	-
COC(=O)C1CN(Cc2cn(Cc3ccc(OC)cc3)nn2)CCS(=O)(=O)N1Cc1ccc(OC)cc1 (stereo unspecified)	.	.	.	-	-
O=C(C(=O)N1CCC(CNS(=O)(=O)c2ccccc2OC(F)(F)F)CC1)c1cccs1	.	.	.	-	-
Cn1c(=O)[nH]c(=O)c2c1nc(N/N=C/C(Br)=C/c1ccccc1)n2CCO	-	35	-	-	-
CCc1ccccc1NC(=O)CN(C)Cc1c(O)ccc2ccccc12	-	-	-	-	23
Cc1cc(O)c2c(c1O)C(=O)[C@]13C(=C2O)C(=O)[C@@H]2[C@@H](O)[C@H]1[C@@H]1[C@H](O)[C@H]3C(=O)C3=C(O)c4c(O)cc(C)c(O)c4C(=O)[C@]312	-	.	26.9	.	.
Cc1ccccc1Cn1ccc(NC(=O)c2cnn3c2NC(c2ccccc2)CC3C(F)(F)F)n1 (stereo unspecified)	-	-	22	-	-
CCCN1CCN(CCCNC(=O)Cn2nc(C)n3c(cc4cc(F)ccc43)c2=O)CC1	-	-	-	-	-
Cc1ccc(S(=O)(=O)c2ccc([N+](=O)[O-])cn2)cc1	-	-	-	-	34
CCOC(=O)c1c(C2CC2)csc1NC(=O)COC(=O)CCS(=O)(=O)c1ccc(C)cc1	-	37.4	-	-	-
Cc1ccc(-c2csc(=S)[nH]2)cc1	-	-	-	-	22
SMILES	PAD4 FP inh	GSTO1 inh	eLon inh	TDP2 inh	PRMT1 inh
Cc1ccc(NC(=O)CSc2nc3ncc(Br)cc3[nH]2)cc1C	-	36	-	-	-
O=C(O)/C=C\C(=O)Nc1ccccc1C#Cc1ccc(Br)cc1	-	-	-	-	22
Cc1ccc(-c2nc3ncccn3c2NC2CCCC2)o1	-	-	-	-	-
CN(c1ccccc1)c1nc(N)c([N+](=O)[O-])c(N2CCCCC2)n1	-	-	-	-	-
O=C1NC(=O)/C(=C/c2cccc3ccccc23)S1	-	-	-	-	-
COC(=O)[C@]12C[C@H](CC(=O)N3CCC(c4ccccc4)CC3)C(=O)N(Cc3ccco3)C1=C[C@H](COCc1ccccc1)O[C@@H]2C	.	.	.	-	-
Cc1ccc(C)n1Cc1ccc(C(=O)O)cc1	-	59	-	.	.
N#Cc1nc(COc2ccccc2F)oc1NCCCn1ccnc1	-	36.1	-	-	-
Cc1ccc(C(=O)c2c(C)oc3c2C(=O)C(=O)c2ccccc2-3)cc1	-	-	-	.	.
S=C1Cc2ccccc2N1	.	.	-	-	35
COc1ccc(C2Nc3ccccc3C(=O)N2Cc2cccnc2)cc1COc1c(C)cccc1C (stereo unspecified)	.	.	.	-	-
COCCN(CC(=O)NC1CCCCC1)C(=O)/C=C/C(=O)c1ccc(OC)cc1O	.	.	-	-	-
N#Cc1c(Nc2ccccc2Cl)s[nH]c1=O	-	-	-	-	23
CC(=O)C(Sc1nn(C)c(=S)s1)C(=O)Nc1ccccc1 (stereo unspecified)	-	-	-	-	24
C=CCN(CC#Cc1ccccc1)Cc1ccc(OC)cc1	.	.	.	-	-
Cc1ccc(N2NC(=O)/C(=C\c3cc4c(cc3[N+](=O)[O-])OCO4)C2=O)cc1C	-	-	-	-	24
Cc1c(NC(=O)C(C)Sc2nccn2C)c(=O)n(-c2ccccc2)n1C (stereo unspecified)	-	.	-	-	-
Cc1ccc(-n2nc(C)c3c2OC(N)=C(C#N)C3c2ccoc2)cc1 (stereo unspecified)	-	35.6	-	-	-
CSc1ncccc1C(=O)OCC(=O)NCc1ccccc1	-	.	-	-	-
CCc1nnc(NC(=O)CN2C(=O)/C(=C/c3cc(OC)c(OC)c(OC)c3)SC2=S)s1	-	-	-	-	21
O=C(CSc1nnc(C2COc3ccccc3O2)o1)N1CCCC1 (stereo unspecified)	-	-	-	-	23
N#Cc1cc(-c2ccccc2)nn1-c1ccccc1	-	-	-	-	23
CCOC(=O)CCN(Cc1cccs1)S(=O)(=O)c1ccc(F)cc1	-	38	-	-	-
CCN(CCCNc1cc2c(c(N)c1S(=O)(=O)O)C(=O)c1ccccc1C2=O)c1ccccc1	.	.	-	-	23
COc1ccc(OC)c(CN2C(=O)CSCCC2(C)c2nnnn2C2CCCC2)c1 (stereo unspecified)	.	.	.	-	-
Fc1ccc(-c2nc3c4ccccc4ccn3c2Cc2cccc(F)c2)cc1	.	.	.	-	-
CSc1sc2ccccc2[n+]1CCCS(=O)(=O)[O-]	-	-	-	-	23

Screening data (PubChem BioAssay)
